Published values gathered from unrelated publications.
Protocols differ between the studies behind these lines.
Target: Cytochrome P450 2C9 (CYP2C9, Homo sapiens, UniProt P11712)
Effect on: enzyme activity
Mode: inhibitor

`O=C(NCCN1CCCC1)c1cc(-c2ccc(CN3CCOCC3)cc2)nc2ccc(F)cc12` gave an IC50 of over 100 µM (human, liver microsomes).
`Nc1nc(N)c2nc(CNc3ccc(C(=O)NCCc4ccccc4)cc3)cnc2n1` gave an IC50 of 18.6 µM (luciferase).
The IC50 of `Cc1cc2c(F)c(Oc3ncnn4cc(OC[C@@H](C)O)c(C)c34)ccc2[nH]1` is reported as 1.39 µM (fluorescence; 15 min).
With `CCCOC(=O)C1CCN(C(=O)c2ccc(N(C)Cc3cnc4nc(N)nc(N)c4n3)cc2)CC1` the IC50 was 5.5 µM (luciferase).
For `C=CC(=O)Nc1cc(Nc2nccc(Nc3cc(Cl)c(F)cc3C(C)(C)O)n2)c(OC)cc1N1CC[C@@H](N(C)C)C1`, the IC50 was over 30 µM (human, liver microsomes).
With `Cc1ccc2nc(-c3ccccc3)c(CNc3ccc(F)cc3)n2c1` the IC50 was 0.41 µM.
For `C[C@@H](c1ccc2nccn2c1)n1nnc2ncc(-c3cnn(C)c3)nc21`, the IC50 was 4.7 µM (human, liver microsomes; pH 7.4).
For `COc1ccn2c(Nc3ccccc3F)c(-c3ccncn3)nc2c1`, the IC50 was 0.41 µM.
For `C[C@H]1CN(c2n[nH]c3nc(N[C@H]4CC[C@H](NS(=O)(=O)CCC(F)(F)F)CC4)ncc23)CCO1`, the IC50 was over 100 µM.
`COc1ccc2c(Cc3ccccc3F)c3[n+](cc2c1OC)CCc1cc2c(cc1-3)OCO2` gave an IC50 of over 10 µM.
For `Ic1ccc(CSCn2ccnc2)cc1`, the IC50 was 0.155 µM (MFC; 30 min, pH 7.4).
`CCc1cc(/C(C)=N/OCc2ccc(C3CCCCC3)c(C(F)(F)F)c2)ccc1CN1CC(C(=O)O)C1` has an IC50 of about 1.3 µM (human, liver microsomes; 20 min).
For `Cc1cc(C)c2c(c1)[C@@H](N(Cc1cc(C(F)(F)F)cc(C(F)(F)F)c1)c1nnn(C)n1)CCCN2C[C@H]1CC[C@H](C(=O)O)CC1`, the Ki was 0.57 µM (human, liver microsomes; pH 7.4).
For `Nc1nc(N)c2nc(CNc3ccc(C(=O)c4ccccc4)cc3)cnc2n1`, the IC50 was 25.1 µM (luciferase).
`COc1ccc2c(Cc3ccccc3F)c3n(c(=O)c2c1OC)CCc1cc2c(cc1-3)OCO2` gave an IC50 of over 10 µM.
